Assay results: ChEMBL document CHEMBL4325860, “Synthesis of novel 2-(1-adamantanylcarboxamido)thiophene derivatives. Selective cannabinoid type 2 (CB2) receptor agonists as potential agents for the treatment of skin inflammatory disease” (Eur J Med Chem, 2019)
Calls of active or inactive are those of the source. No cut-off for these calls is given here.

Columns and labels:
Cannabinoid receptor 1 = Cannabinoid receptor 1 (Homo sapiens, UniProt P21554); test: Displacement of [3H]CP55940 from recombinant human CB1R expressed in HEK293 cell membranes measured after 90 mins
Cannabinoid receptor 1, sequence (P21554 whole entry): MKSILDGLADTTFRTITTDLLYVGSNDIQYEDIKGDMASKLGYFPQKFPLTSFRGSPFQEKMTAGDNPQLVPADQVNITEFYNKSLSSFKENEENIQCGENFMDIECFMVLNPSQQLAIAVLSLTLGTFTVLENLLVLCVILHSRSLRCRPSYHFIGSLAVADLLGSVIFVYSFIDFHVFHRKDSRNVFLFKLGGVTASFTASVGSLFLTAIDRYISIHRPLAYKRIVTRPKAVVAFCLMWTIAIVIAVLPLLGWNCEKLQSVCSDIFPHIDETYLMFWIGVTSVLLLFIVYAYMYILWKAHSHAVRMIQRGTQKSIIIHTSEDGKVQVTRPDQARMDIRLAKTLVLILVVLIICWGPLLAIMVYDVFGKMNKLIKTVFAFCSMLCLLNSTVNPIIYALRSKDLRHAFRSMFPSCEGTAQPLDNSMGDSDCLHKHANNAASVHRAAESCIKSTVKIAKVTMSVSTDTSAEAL

Cannabinoid receptor 2 [1] = molecular target: T1, Cannabinoid receptor 2 (Homo sapiens, UniProt P34972); test: Displacement of [3H]CP55940 from recombinant human CB2R expressed in HEK293 cell membranes measured after 90 mins
T1 sequence (P34972 whole entry): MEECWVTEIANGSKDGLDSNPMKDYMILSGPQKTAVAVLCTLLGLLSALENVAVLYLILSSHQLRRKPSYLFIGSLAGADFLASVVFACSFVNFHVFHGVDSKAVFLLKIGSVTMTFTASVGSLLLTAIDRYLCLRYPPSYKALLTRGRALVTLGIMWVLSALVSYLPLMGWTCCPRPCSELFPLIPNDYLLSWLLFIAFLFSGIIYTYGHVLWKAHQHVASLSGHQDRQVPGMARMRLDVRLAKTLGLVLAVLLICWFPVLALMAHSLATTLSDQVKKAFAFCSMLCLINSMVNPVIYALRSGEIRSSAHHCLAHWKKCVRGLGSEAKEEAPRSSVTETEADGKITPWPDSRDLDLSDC

[2] = molecular target: Cannabinoid receptor 1 (CB1R) (Homo sapiens, UniProt P21554); test: Displacement of [3H]CP55940 from recombinant human CB1R expressed in HEK293 cell membranes at 10 uM measured after 90 mins relative to control; details: membranes of HEK293 cells expressing recombinant human CB1R, probe [3H]CP55940
Cannabinoid receptor 1 (CB1R), sequence (P21554 whole entry): as the sequence (P21554 whole entry) above

Cannabinoid receptor 2 [3] = molecular target: T1, Cannabinoid receptor 2; test: Displacement of [3H]CP55940 from recombinant human CB2R expressed in HEK293 cell membranes at 10 uM measured after 90 mins relative to control
Homo sapiens = organism: Homo sapiens; test: Selectivity index, ratio of Ki for displacement of [3H]CP55940 from recombinant human CB1R expressed in HEK293 cell membranes to Ki for displacement of [3H]CP55940 from recombinant human CB2R expressed in HEK293 cell membranes
Method in brief: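 Competition binding on membranes of HEK cells transfected with human CB1R or CB2R, radioligand [³H]CP-55,940. Ki from at least three separate experiments run in duplicate, reported as mean. Selectivity index = Ki(CB1R)/Ki(CB2R).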

Cannabinoid receptor 2 [4] = molecular target: T1, Cannabinoid receptor 2; test: Agonist activity at recombinant human CB2R expressed in CHOK1 cells assessed as inhibition of NKH477-stimulated intracellular cAMP levels after 30 mins by chemiluminescent assay; format: functional, cell-based
Method in brief: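 cAMP Hunter enzyme fragment complementation assay with chemiluminescent detection, in stable CHO cells expressing human CB2R, stimulated with NKH-477. Concentration-response curves. Response normalized with NKH-477 alone as 100%. Mean ± SEM of three independent experiments run in triplicate.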

Cannabinoid receptor 2 [5] = molecular target: T1, Cannabinoid receptor 2; test: Agonist activity at recombinant human CB2R expressed in CHOK1 cells assessed as inhibition of NKH477-stimulated intracellular cAMP levels preincubated for 15 mins followed by CB2R agonist JWH133 addition and measured after 30 mins by chemiluminescent assay; format: functional, cell-based
Cannabinoid receptor 2 [6] = molecular target: T1, Cannabinoid receptor 2; test: Activity at recombinant human CB2R expressed in CHOK1 cells assessed as effect on basal intracellular cAMP levels at higher concentration measured after 30 mins by chemiluminescent assay; format: functional, cell-based
HaCaT [7] = test: Antiinflammatory activity in human HaCaT cells assessed as inhibition of polyinosinic polycytidylic acid-stimulated MCP2 release at 10 uM measured after 6 hrs by ELISA; format: functional, cell-based
Method in brief: (§1)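 HaCaT keratinocytes stimulated with poly-(I:C) at 100 µg/mL. MCP-2 release measured with test agent at 10 µM, alone or co-incubated with the CB2R antagonist AM630 at 0.1 µM.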

HaCaT [8] = test: Antiinflammatory activity in human HaCaT cells assessed as inhibition of polyinosinic polycytidylic acid-stimulated MCP2 release at 10 uM measured after 6 hrs in presence of CB2R antagonist AM630 by ELISA; format: functional, cell-based; method in brief: as §1

Structure (SMILES) | Ki (Cannabinoid receptor 1) [µM] | Ki (Cannabinoid receptor 2 [1]) [µM] | inhibition at 1.5 h, 10 µM [2] [%] | inhibition (Cannabinoid receptor 2 [3]) [%] | Ratio Ki (Homo sapiens) | EC50 (Cannabinoid receptor 2 [4]) [µM] | inhibition (Cannabinoid receptor 2 [5]) | Activity (Cannabinoid receptor 2 [6]) | inhibition (HaCaT [7]) | inhibition (HaCaT [8])
CCc1c(C)sc(NC(=O)c2ccc(Cl)cc2)c1C(=O)OC | > 10 | 0.621 | < 50 | > 50 | > 16 | – | – | – | – | –
COc1ccc(C(=O)c2c(C)n(CCN3CCOCC3)c3cc(I)ccc23)cc1 | – | – | < 50 | > 50 | – | – | – | – | – | –
COC(=O)c1c(NC(=O)C23CC4CC(CC(C4)C2)C3)sc2c1CCCC2 | > 10 | 0.00508 | < 50 | > 50 | > 1970 | 1.53 | inactive | inactive | – | –
COC(=O)c1c(C)noc1NC(=O)C12CC3CC(CC(C3)C1)C2 | > 10 | 0.0647 | < 50 | > 50 | > 154 | – | – | – | – | –
COC(=O)c1c(NC(=O)N2CCOCC2)sc2c1CCCC2 | > 10 | 2.49 | < 50 | > 50 | > 4 | – | – | – | – | –
CCCCc1sc(NC(=O)C23CC4CC(CC(C4)C2)C3)c(C(=O)OC)c1C | 0.0589 | 0.00172 | < 50 | > 50 | 34 | 1.14 | inactive | inactive | – | –
COC(=O)c1c(NC(=O)Oc2ccccc2)sc2c1CCCC2 | > 10 | 0.244 | < 50 | > 50 | > 41 | – | – | – | – | –
CCc1c(C)sc(NC(=O)C23CC4CC(CC(C4)C2)C3)c1C(=O)OC | 0.185 | 0.00246 | < 50 | > 50 | 75 | 0.197 | inactive | – | Active | inactive
COC(=O)c1c(NC(=O)C23CC4CC(CC(C4)C2)C3)cnn1C | > 10 | 1.08 | < 50 | > 50 | > 9 | – | – | – | – | –
CCCc1c(C)sc(NC(=O)C23CC4CC(CC(C4)C2)C3)c1C(=O)OC | – | – | < 50 | > 50 | 257 | – | – | – | – | –
CCCc1cc(C(=O)OC)c(NC(=O)C23CC4CC(CC(C4)C2)C3)s1 | 1.34 | 0.00721 | < 50 | > 50 | 186 | – | – | – | – | –
CCc1sc(NC(=O)C23CC4CC(CC(C4)C2)C3)c(C(=O)OC)c1C | 2.12 | 0.00592 | < 50 | > 50 | 358 | 0.371 | inactive | – | – | –
CCCCCc1sc(NC(=O)C23CC4CC(CC(C4)C2)C3)c(C(=O)OC)c1-c1ccccc1 | 0.519 | 0.00803 | < 50 | > 50 | 65 | – | – | – | – | –
COC(=O)c1c(NC(=O)C23CC4CC(CC(C4)C2)C3)sc2c1CCS(=O)(=O)C2 | > 10 | 1.67 | < 50 | > 50 | > 6 | – | – | – | – | –
CCc1c(C)sc(NC(=O)c2ccc(F)cc2)c1C(=O)OC | > 10 | 0.496 | < 50 | > 50 | > 20 | – | – | – | – | –
COC(=O)c1c(-c2ccccc2)csc1NC(=O)C12CC3CC(CC(C3)C1)C2 | > 10 | 0.035 | < 50 | > 50 | > 285 | – | – | – | – | –
COC(=O)c1c(NC(=O)N2CCCCC2)sc2c1CCCC2 | > 10 | 0.196 | < 50 | > 50 | > 51 | – | – | – | – | –
Cc1ccc(Cn2nc(C(=O)N[C@@H]3C(C)(C)[C@@H]4CC[C@@]3(C)C4)cc2-c2ccc(Cl)c(C)c2)cc1 | – | – | < 50 | – | – | – | – | – | – | –
COC(=O)c1ccsc1NC(=O)C12CC3CC(CC(C3)C1)C2 | > 10 | 1.32 | < 50 | > 50 | > 68 | – | – | – | – | –
COC(=O)c1c(NC(=O)C23CC4CC(CC(C4)C2)C3)sc2c1CCSC2 | > 10 | 0.0507 | < 50 | > 50 | > 197 | – | – | – | – | –
COC(=O)c1cc(-c2ccccc2)sc1NC(=O)C12CC3CC(CC(C3)C1)C2 | > 10 | 0.00648 | < 50 | > 50 | > 1540 | – | – | – | – | –
COC(=O)c1cc(C)sc1NC(=O)C12CC3CC(CC(C3)C1)C2 | > 10 | 0.0231 | < 50 | > 50 | > 433 | – | – | – | – | –
COC(=O)c1cccnc1NC(=O)C12CC3CC(CC(C3)C1)C2 | > 10 | 1.22 | < 50 | > 50 | > 8 | – | – | – | – | –
COC(=O)c1[nH]ccc1NC(=O)C12CC3CC(CC(C3)C1)C2 | > 10 | 2.14 | < 50 | > 50 | > 4 | – | – | – | – | –
COC(=O)c1c(NC(=O)NC23CC4CC(CC(C4)C2)C3)sc2c1CCCC2 | > 10 | 0.021 | < 50 | > 50 | > 477 | – | – | – | – | –
COC(=O)c1c(NC(=O)C23CC4CC(CC(C4)C2)C3)sc(C)c1C | > 10 | 0.00924 | < 50 | > 50 | > 1080 | 0.318 | inactive | – | – | –
COC(=O)c1nn(C)cc1NC(=O)C12CC3CC(CC(C3)C1)C2 | > 10 | 0.845 | < 50 | > 50 | > 11 | – | – | – | – | –
